# Screening results (PubChem BioAssay)
# An excerpt weighted towards active compounds, which were near 2.2% of everything screened.
# Apaf1 inhib: inhibitors of human Apaf-1 apoptosome, primary screen, biochemical, DEVD-Rh110 fluorescence, uHTS; actives 0.71% (n = 330,000); AID 489030, 2010; inhibition, % at 20 µM; reconstituted apoptosome caspase-3 activity; active = inhibition of at least 40% at 20 µM
#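 Material: biochemical Apaf-1 apoptosome reconstitution. Medium: Hepes buffer, pH 7.5. Also added: cytochrome c activation, bis-DEVD rhodamine 110 substrate. Timing: 30 min compound preincubation, 50 min activation, room temperature. Measured by: rhodamine 110 fluorescence at Ex 480/Em 540 nm.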
# UBC13 polyUb: UBC13 polyubiquitin chain formation inhibitors, primary screen, biochemical, TR-FRET, uHTS | inhibition, % at 20 µM | Ubiquitin-conjugating enzyme E2 N (Homo sapiens), P61088 | AID 485273, 2010 | actives 0.47% (n = 330,000); in the data active = inhibition above about 45%, passing the limit was not always enough
# UBC9 SUMO inh: inhibitors of in vitro SUMOylation cascade, primary screen, biochemical, HTRF, uHTS; inhibition, % at 35 µM; HTRF SUMOylation assay, SAE1/SAE2 + UBC9; actives 0.36% (n = 290,000); in the data active = inhibition above about 50%, passing the limit was not always enough
# PAD4 inh: human PAD4 inhibitors, primary screen, biochemical, fluorescence polarization, 1536-well format. actives 0.41% (n = 330,000). Protein-arginine deiminase type-4 (Homo sapiens), Q9UM07. inhibition, % at 6.36 µM. recombinant PAD4, RCA probe fluorescence polarization. AID 485272, 2010;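 active = percent inhibition above a cutoff equal to the mean of all tested compounds plus 3 SD, cut at about 15% in these data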
# Rin1 Abl inh: inhibitors of Rin1-Abl protein binding, primary screen, biochemical, TR-FRET. Tyrosine-protein kinase ABL1 (Homo sapiens) + Ras and Rab interactor 1 (Homo sapiens), …. inhibition, % at 7.35 µM. actives 0.4% (n = 360,000); in the data active = inhibition above about 5%, passing the limit was not always enough
# GSTO1 inh: inhibitors of recombinant GSTO1, primary screen, counter-screen for RBBP9 inhibitor project, biochemical, fluorescence polarization; Glutathione S-transferase omega-1 (Homo sapiens), P78417; activity-based probe fluorescence polarization; inhibition, % at 5.96 µM; actives 1.1% (n = 300,000);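 active = inhibition above the campaign mean inhibition plus 3 SD, cut at about 35% in these data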
# PAD4 confirm: human PAD4 inhibitors, confirmation, biochemical, fluorescence polarization. recombinant PAD4, RCA probe fluorescence polarization. inhibition, % at 6.36 µM. shares compounds with PAD4 inh. actives 28% (n = 1,200);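 active = mean inhibition across replicates above the hit cutoff set by the earlier primary screen, cut at about 15% in these data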;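 note: inhibitors block active-site labeling by the probe so polarization falls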
# Numbers stand for hits; - = inactive; . = not tested or not shown.
SMILES,Apaf1 inhib,UBC13 polyUb,UBC9 SUMO inh,PAD4 inh,Rin1 Abl inh,GSTO1 inh,PAD4 confirm
CCN(CC)S(=O)(=O)c1ccc2c(c1)c(=O)c(C(=O)N1CCN(c3ccccn3)CC1)cn2C,-,-,-,20,-,-,-
CC(Oc1ccccc1)C(=O)NNC(=O)c1ccccn1 (centres undefined),-,-,-,-,-,-,.
CC1(c2nnc(-c3ccccc3)o2)CC(c2ccncc2)=NO1 (centres undefined),-,-,-,-,-,-,.
Cc1ccc(N(CC(=O)Nc2ccc(C)cn2)S(=O)(=O)c2c(C)nn(C)c2C)cc1,-,-,-,49,-,36,-
Cc1ccc(-n2nc3c(=O)n(CC(=O)NCCC4=CCCCC4)nc(C)c3c2C)cc1,-,-,.,-,-,-,.
CC(C)c1ccc(N=c2c([N+](=O)[O-])nn(-c3ccc4c(c3)OCCO4)n2O)cc1,-,-,-,18,-,-,-
Nc1ccc(-c2c3ccc(=O)cc-3oc3cc(O)ccc23)cc1C(=O)O,-,-,-,23,-,-,33
COC(=O)c1ccc(NC(=O)CSC2=NCCN2)cc1,-,-,-,18,-,-,30
CC(CO)NS(=O)(=O)c1cc(Cl)ccc1F (centres undefined),.,.,.,.,-,.,.
O=C1CCCC(O)=C1N=Nc1cccc(C(=O)O)c1,-,-,-,-,-,-,.
N#CCCCCn1ccc(NC(=O)c2ccc(Cl)cc2O)n1,-,-,.,-,-,-,.
COc1ccc(CC(=O)N2CCN=C2SC)cc1,-,-,-,28,-,-,-
COc1cc(SC#N)ccc1N=Cc1c(C)[nH]n(-c2ccc(C)cc2C)c1=O,-,-,-,22,-,-,36
COc1cccc(C2C(C(=O)Nc3ccccc3)=C(C)N=c3s/c(=C/c4ccc(OCC(=O)O)cc4)c(=O)n32)c1 (centres undefined),-,-,-,19,-,-,-
CCOc1ccc(NC(=O)CN(C)C(=O)CC2CC3CCC2C3)cc1OCC (centres undefined),-,-,-,45,-,-,-
N#Cc1ccc2sn(-c3ccccc3)c(=O)c2c1,.,.,.,.,-,.,.
CN1OC[C@@H]2CN(Cc3cc(Cl)cc(Cl)c3)[C@H](c3cccc(-c4ccccc4)c3)C[C@@H]21,.,.,.,.,-,.,.
CC(C)NC(=O)c1ccc2c(=O)n(Cc3ccco3)c(=S)[nH]c2c1,-,-,-,-,-,-,.
C(=N\n1cnnc1)/c1ccc2c(c1)OCCO2,-,-,-,18,-,-,-
Cc1ccc(S(=O)(=O)Nc2ccc3oc(=O)sc3c2)c(C)c1,-,-,-,22,-,-,-
O=C(CS)Nc1ccc2ccccc2c1,.,.,-,28,-,-,-
Cc1cc2oc(=O)sc2cc1NS(=O)(=O)c1cccc2cccnc12,-,-,-,34,-,-,19
Nc1ccc(C(=O)O)c(O)c1,-,-,-,-,-,-,.
COc1cc(SC#N)ccc1N=Cc1c(C)[nH]n(-c2cccc3ccccc23)c1=O,-,-,-,31,.,-,46
CC(C)[C@H](N)c1nnc(SCC(=O)c2ccc(Cl)cc2)o1,-,-,-,15,-,-,-
SMILES,Apaf1 inhib,UBC13 polyUb,UBC9 SUMO inh,PAD4 inh,Rin1 Abl inh,GSTO1 inh,PAD4 confirm
COc1cc(NCc2ccccc2)c2ncn(C(C)C)c2c1,-,-,.,-,-,.,.
CC(C)(C)C(=O)Nc1nnc(SCC(=O)NC2CC2)s1,-,-,-,-,-,-,.
Cc1ccc2c(c1)N(C(=O)CCC(=O)NCCCN1CCOCC1)CCO2,-,-,-,-,-,-,.
O=[N+]([O-])c1ccccc1CN1CCN(S(=O)(=O)Cc2ccccc2)CC1,-,-,-,-,-,-,.
Cc1cc(C)c(C#N)c(Sc2ccccc2N)n1,-,-,-,21,-,-,52
COC(=O)c1cc(NC(=O)CSC2=NCCS2)cc(C(=O)OC)c1,-,-,-,18,-,-,15
CCCS(=O)(=O)NC(=O)C1(C)CCCN(C(=O)c2c(C)noc2C)C1 (centres undefined),.,.,.,.,-,.,.
O=C(O)CCC(=O)Nc1ccc(SSc2ccc(NC(=O)CCC(=O)O)cc2)cc1,-,-,-,56,-,-,50
CC(=O)NN1C(=O)c2ccc3c4c(ccc(c24)C1=O)C(=O)N(NC(C)=O)C3=O,-,-,-,136,-,37,143
COc1ccc(C(=O)N2CCN(C(=O)C3CCCO3)CC2)cc1[N+](=O)[O-] (centres undefined),-,-,.,-,-,.,.
Cc1ccc(C(=O)OCC(=O)N(CCc2ccccc2)Cc2ccccc2)cc1S(=O)(=O)N1CCOCC1,-,-,.,-,-,-,.
NC(=O)c1oc2ccccc2c1NC(=O)C1CC(=O)N(c2ccccc2)C1 (centres undefined),-,-,.,18,-,-,27
c1ccc(Nc2cc(Nc3ccccc3)[nH]n2)cc1,-,-,-,31,-,-,-
CC(=O)c1c(C)oc2ccc(NS(=O)(=O)c3ccc(O)c(C(=O)O)c3)cc12,-,-,-,-,-,-,.
C#CCOCCOCCOCCNc1nc(N2CCN(C(=O)[C@H](CCC(=O)O)n3cc(C(N)[C@H](C)CC)nn3)CC2)nc(N2CCN(C(=O)[C@H](Cc3ccc(O)cc3)n3cc(C(N)[C@H](C)CC)nn3)CC2)n1 (some centres undefined),-,-,-,-,-,-,.
Cc1cc2ccccc2n1CCNC(=O)COc1ccccc1,-,-,-,23,-,-,-
CCN(CC)CCCN1C=C2C(=O)C(C)(OC(=O)CCC(=O)OC)C(=O)C=C2C=C1C1CC1 (centres undefined),-,-,.,-,-,-,.
COc1ccc(/C=C/C(=O)OCC(=O)c2c(N)n(C)c(=O)n(C)c2=O)c(OC)c1,-,-,-,19,-,-,-
COc1cc(C2C(C#N)=C(N)Oc3n[nH]c(-c4cccnc4)c32)cc(Br)c1O (centres undefined),-,-,-,21,-,-,-
CCC1C(=O)N=C(SCC(=O)Nc2ccc(C(=O)OC)cc2)NC1=O (centres undefined),-,-,-,16,-,-,21
Cc1ccc(C(=O)Nc2nc3ccccc3c(=O)s2)cc1,-,-,-,15,-,-,-
Cc1ccc(S(=O)(=O)N2[C@@H](c3ccc(Br)cc3)C(C(=O)O)=C[C@H]2C(C)(C)C)cc1,-,-,.,-,-,.,.
Nc1ncnc2c1ncn2C1OC(COP(=O)(O)O)C(O)C1O (centres undefined),-,-,.,-,-,-,.
CC(=O)N(c1ccc2oc(=O)sc2c1)S(=O)(=O)c1cccc2cccnc12,-,-,-,33,-,-,22
Cc1ccc(NS(=O)(=O)c2ccc(C(=O)N3CCCC(C(F)(F)F)C3)cc2)cc1 (centres undefined),-,-,.,-,-,-,.
O=C(OCc1ccccc1)N1CCC2CC1c1ccc(Cl)cc12 (centres undefined),.,.,.,.,-,.,.
